The values that follow come from PubChem BioAssay AID588843 (Broad Institute, 2011).

Records with an inconclusive call do not appear. Activity calls are given as the source filed them. How the calls were made is not given here.

The subject of the first experiment is ldlA CHO mSR-BI C384S, [3H]cholesterol efflux to HDL. Put plainly: cholesterol efflux inhibition via mutant SR-BI C384S, mechanism study for SR-BI HDL uptake inhibitor project, cell-based, ldlA CHO, [3H]cholesterol, single point, dry powder (AID 588843).
Conditions: not given
A digest of the protocol: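 Assay system: Cys384S SR-BI ldlA CHO cells | Medium: HEPES-buffered medium with 0.5% FAF-BSA | Dosing: Test compound with 0.5% DMSO final in well | Schedule: 2-day [3H]cholesterol labelling, 1% FAF-BSA equilibration, 1-h pre-exposure, 2-h efflux | Detection: Liquid scintillation counting of [3H]cholesterol in medium and cells | Read-out basis: % [3H]cholesterol effluxed to medium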
Turning to `CCOC(=O)N1CCC(NC(=O)c2ccc3c(c2)N(Cc2ccc(F)cc2)CCS3)CC1`, the outcome was active.
`O=C(Nc1ccc(-c2nc3cc(NC(=O)c4ccc(NC(=O)c5cccc6ccccc56)cc4)ccc3[nH]2)cc1)c1ccc(NC(=O)c2cccc3ccccc23)cc1`: the outcome was active.

Staying with this experiment, now noted: at 1 µM; stronger effect = lower value.
On to `Cc1cc(C)c2c(c1)NC(c1cc3c(cc1Br)OCO3)C1CC=CC21` (centres undefined), for which the cholesterol efflux is 19% (inactive).
Still for that read-out and setting: under `O=C(Nc1ccc(Cl)cc1C(=O)c1ccc(Cl)cc1)c1cc(Br)ccc1NS(=O)(=O)c1ccc(Cl)cc1` stands 21.7% (inactive).
Still for that read-out and setting: next, `Cc1cc(C)n(CC(=O)NC2CCCc3c2cnn3-c2ccc(C)c(C)c2)n1` (centres undefined): 17.2% (inactive); `CCC(=O)N1CCc2cc(-c3csc(NC(=O)c4ccco4)n3)ccc21`: 9.04%; `Cc1cc(C(=O)C(C)OC(=O)C2=NNC(=O)CC2)c(C)n1-c1ccc(OC(F)F)cc1` (centres undefined): 16.5% (inactive).
`CCOc1ccc(NC(=O)CN2CCN(CC(=O)Nc3cc(OC)cc(OC)c3)CC2)cc1`: the cholesterol efflux is 17.9% (inactive).
In the case of `Cc1ccc2oc(-c3cccc(NC(=O)c4cc(-n5cnnc5)ccc4Cl)c3)nc2c1`, the cholesterol efflux is 19.7% (inactive).
In the case of `COc1ccc(OC)c(CCNC(=O)c2ccc3c(c2)N(Cc2ccc(F)cc2)CCS3)c1`, the cholesterol efflux was 16.9% (inactive).
In the case of `N#Cc1sc2nc(C3CC3)cc(-c3ccc(Cl)cc3)c2c1N`, the cholesterol efflux was 14.7%.
Turning to `CCn1c(COc2c(C)cccc2C)nnc1SCC(=O)N1CCN(c2ccccc2)CC1`, the cholesterol efflux is 17.1% (inactive).
`CC(C)OCCCNC(=O)c1ccc(C2SCC(=O)N2Cc2ccco2)cc1` (centres undefined): the cholesterol efflux is 18.9% (inactive).
Consider `Cc1ccccc1NC(=O)NCC1CCN(c2ccc(S(=O)(=O)N3CCOCC3)cc2)CC1`, for which the cholesterol efflux is 18.4% (inactive).
The same measure, in the same setting: next, `O=C(Nc1ccc(-c2nc3ccc(NC(=O)c4ccccc4)cc3[nH]2)cc1)c1ccccc1`: 11.7%; `O=C(Nc1cc(Cl)ccc1Cl)c1cc(Br)ccc1NS(=O)(=O)c1ccc(Cl)c([N+](=O)[O-])c1`: 20.5% (inactive).
On to `O=C(Nc1ccccc1Cl)c1ccccc1NS(=O)(=O)c1ccccc1`, for which the cholesterol efflux is 21% (inactive).
Same read-out and setting: next, `COc1cccc(-c2csc(N3CCN(C(=S)Nc4cccc(Cl)c4)CC3)n2)c1`: 16.6% (inactive).
`O=C(Nc1cccc(NC(=O)c2cc([N+](=O)[O-])ccc2Cl)n1)c1cc([N+](=O)[O-])ccc1Cl`: the cholesterol efflux was 14.2%.
Turning to `CC(OC(=O)c1cccc(NS(C)(=O)=O)c1)C(=O)Nc1ccc(N2CCOCC2)cc1` (centres undefined), the cholesterol efflux was 10.3%.
With `COc1ccc([C@H]2CC(=O)C=C(c3cccc4c3sc3ccccc34)C2)cc1OC`, the cholesterol efflux was 18.7% (inactive).
Turning to `CCOc1ccccc1/C=C/c1onc(C)c1S(=O)(=O)N1CCC(C(=O)NC(C)(C)C)CC1`, the cholesterol efflux was 7.29%.
As to `Cc1ccc(-c2nnc(N3CCC(C)CC3)c3ccccc23)cc1C`, the cholesterol efflux was 20.5% (inactive).
The same measure, in the same setting: under `O=C(Nc1ccc(-c2nc3cc(NC(=O)c4ccccc4[N+](=O)[O-])ccc3o2)cc1)c1ccccc1[N+](=O)[O-]` stands 5.43%; under `COC(=O)c1cn(C(=O)c2cccc3ccccc23)c2ccccc12`, 19.2% (inactive).
Take `O=C(Nc1ccc(-c2nc3cc(NC(=O)c4ccccc4Cl)ccc3o2)cc1)c1ccccc1Cl`: the cholesterol efflux was 5.15%.
Regarding `O=C(Nc1cc(C(F)(F)F)ccc1Cl)c1ccccc1NS(=O)(=O)c1ccc(Cl)cc1`, the cholesterol efflux was 21.7% (inactive).
On the same count and under the same terms, next, `COc1ccc(-c2nnn(CC(=O)N(C3CCCCC3)C(C)C(=O)NC3CCCC3)n2)cc1OC` (centres undefined): 14.2%; `Cc1cc(SC(C)C(=O)Nc2ncc(Cl)cc2Cl)nc2ccccc12` (centres undefined): 15.5%.

Still in this experiment, the particulars now being: measured here: second test run; at 1 µM; stronger effect = lower value.
`CCC(=O)N1CCc2cc(-c3csc(NC(=O)c4ccco4)n3)ccc21` had a cholesterol efflux of 7.93%.
Take `CCOC(=O)N1CCC(NC(=O)c2ccc3c(c2)N(Cc2ccc(F)cc2)CCS3)CC1`: the cholesterol efflux stood at 7.46%.
The molecule `O=C(Nc1ccc(-c2nc3cc(NC(=O)c4ccc(NC(=O)c5cccc6ccccc56)cc4)ccc3[nH]2)cc1)c1ccc(NC(=O)c2cccc3ccccc23)cc1` yielded a cholesterol efflux of 7.85%.
Molecule `O=C(Nc1ccc(-c2nc3cc(NC(=O)c4ccccc4[N+](=O)[O-])ccc3o2)cc1)c1ccccc1[N+](=O)[O-]` showed a cholesterol efflux of 3.07%.
The molecule `COc1ccc(-c2nnn(CC(=O)N(C3CCCCC3)C(C)C(=O)NC3CCCC3)n2)cc1OC` (centres undefined) returned a cholesterol efflux of 7.04%.
